Data from ChEMBL document CHEMBL4011636, “Utilization of an Active Site Mutant Receptor for the Identification of Potent and Selective Atypical 5-HT2C Receptor Agonists” (J Med Chem, 2017).
Activity calls are given as the source filed them.

Tests used:
[1] = Drug uptake in Sprague-Dawley rat brain at 30 mg/kg, po measured at 3 hrs post dose by LC/MS-MS analysis; assay type: ADME, organism-based; details: read-out: Drug uptake
Outline: (§1)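 Male rats given 30 mg/kg orally in 0.15% docusate sodium/2% PVP-K/97.85% water. Plasma and brain were sampled at a single time point after dosing. Brain was diluted 1:2 (vol/weight) with water before homogenization (dilution factor 3). Concentrations were measured by LC/MS−MS after acetonitrile protein precipitation. Values are the average of three animals; B/P is the brain to plasma ratio.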

Rattus norvegicus [2] = assay: Antiobesity activity in ad libitum feeding Sprague-Dawley rat model assessed as reduction in food pellet consumption administered po at 60 mins prior to the onset of the dark cycle followed by incubation for first 8 hrs in light cycle and 12 hrs in dark cycle; assay type: functional, organism-based
Outline: (§2)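 Male Sprague Dawley rats (~225 g; n = 6), trained in operant chambers, dosed orally with compound or vehicle (14% PPG, 1% Tween, 85% water) 60 min before dark onset. Food intake was monitored in individual boxes for 20 h (12 h dark plus first 8 h light). Percent reduction was computed from drug-treated versus vehicle-treated total intake.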

[3] = Permeability of compound at pH 7.4 by PAMPA; assay type: physicochemical; details: read-out: permeability
[4] = target: T1, 5-hydroxytryptamine receptor 2B (Homo sapiens, UniProt P41595); assay: Intrinsic activity at recombinant human 5-HT2B receptor expressed in HEK293E cells assessed as induction of intracellular Ca2+ levels after 90 secs by Fluo-4-dye based FLIPR assay relative to serotonin; assay type: functional, cell-based; details: HEK293
Outline: (§3)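 FLIPR Fluo-4 Ca2+ assay in HEK293E cells stably expressing the human receptor (VNV isoform for 5-HT2C), eleven-point concentration series, 90 s read. Response normalized to 3 μM serotonin on the same plate (defined as IA = 1). Intrinsic activity taken from a four-parameter logistic fit.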

[5] = target: T1, 5-hydroxytryptamine receptor 2B; assay: Agonist activity at recombinant human 5-HT2B receptor expressed in HEK293E cells assessed as induction of intracellular Ca2+ levels after 90 secs by Fluo-4-dye based FLIPR assay; assay type: cell-based, HEK293
Outline: (§4)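 HEK293E cells stably expressing human receptor (VNV isoform for 5-HT2C; ~400−795 fmol/mg protein), grown in DMEM with 10% dialyzed FBS and G418. Cells plated at 20 000/well in serum-free DMEM overnight at 37 °C, then loaded 1 h at room temperature with 5 μM Fluo-4 in HBSS/25 mM HEPES. Eleven compound concentrations added on FLIPR, Ca2+ signal read for 90 s. EC50 from a four-parameter logistic fit, at least triplicate.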

[6] = target: 5-hydroxytryptamine receptor 2A (Homo sapiens, UniProt P28223); assay: Agonist activity at recombinant human 5-HT2A receptor expressed in HEK293E cells assessed as induction of intracellular Ca2+ levels after 90 secs by Fluo-4-dye based FLIPR assay; assay type: cell-based, HEK293; outline: as §4
Rattus norvegicus [7] = assay: Antiobesity activity in ad libitum feeding Sprague-Dawley rat model assessed as reduction in food pellet consumption at 30 mg/kg, po administered at 60 mins prior to the onset of the dark cycle followed by incubation for first 8 hrs in light cycle and 12 hrs in dark cycle; assay type: functional; design: scale not given: the % may be the effect or the level left; outline: as §2
[8] = Half life in human microsomes; assay type: ADME, Microsome
Rattus norvegicus [9] = assay: Antiobesity activity in ad libitum feeding Sprague-Dawley rat model assessed as reduction in food intake at 30 mg/kg, po administered at 60 mins prior to the onset of the dark cycle followed by incubation for first 8 hrs in light cycle and 12 hrs in dark cycle in presence of 5-HT2C anatgonist SB-243213; assay type: functional; design: scale not given: the % may be the effect or the level left
Rattus norvegicus [10] = assay: Toxicity in ad libitum feeding Sprague-Dawley rat model assessed as reduction in water intake at 3 to 30 mg/kg, po administered at 60 mins prior to the onset of the dark cycle followed by incubation for first 8 hrs in light cycle and 12 hrs in dark cycle; assay type: organism-based; details: in vivo
[11] = Permeability of compound at pH 5.5 by PAMPA; assay type: physicochemical; details: read-out: permeability
[12] = target: T2, 5-hydroxytryptamine receptor 2C (Homo sapiens, UniProt P28335); assay: Agonist activity at recombinant human 5-HT2C receptor expressed in HEK293E cells assessed as induction of intracellular Ca2+ levels after 90 secs by Fluo-4-dye based FLIPR assay; assay type: functional, cell-based, HEK293; outline: as §4
T2 sequence (P28335 whole entry): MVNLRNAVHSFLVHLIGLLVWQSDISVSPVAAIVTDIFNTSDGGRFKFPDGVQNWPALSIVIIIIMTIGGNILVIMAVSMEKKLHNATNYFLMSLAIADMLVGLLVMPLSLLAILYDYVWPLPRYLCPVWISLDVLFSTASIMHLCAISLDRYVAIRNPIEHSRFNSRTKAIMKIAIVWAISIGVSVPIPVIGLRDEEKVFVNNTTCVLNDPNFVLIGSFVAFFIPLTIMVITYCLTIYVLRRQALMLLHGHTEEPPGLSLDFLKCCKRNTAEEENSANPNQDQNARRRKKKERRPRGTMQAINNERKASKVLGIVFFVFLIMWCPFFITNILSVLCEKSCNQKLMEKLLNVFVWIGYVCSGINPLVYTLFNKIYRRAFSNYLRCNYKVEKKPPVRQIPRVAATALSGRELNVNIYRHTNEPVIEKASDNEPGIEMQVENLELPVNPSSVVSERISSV

[13] = Ratio of drug uptake in Sprague-Dawley rat brain to plasma at 30 mg/kg, po measured at 3 hrs post dose by LC/MS-MS analysis; assay type: ADME, organism-based; details: read-out: BPR; outline: as §1
[14] = Permeability across apical to basolateral side in human Caco2 cells; assay type: ADME, cell-based; details: Caco-2, read-out: permeability
[15] = Permeability across basolateral to apical side in human Caco2 cells; assay type: ADME, cell-based; details: Caco-2, read-out: permeability
[16] = Half life in rat microsomes; assay type: ADME, Microsome
[17] = Protein binding in rat plasma; assay type: ADME, cell-free; details: read-out: PPB (converted)
[18] = Efflux ratio of permeability across basolateral to apical side in human Caco2 cells; assay type: ADME, cell-based; details: Caco-2
[19] = Protein binding in human plasma; assay type: ADME, cell-free; details: read-out: PPB (converted)
Rattus norvegicus [20] = assay: Toxicity in ad libitum feeding Sprague-Dawley rat model assessed as effect on locomotor activity at 3 to 30 mg/kg, po administered at 60 mins prior to the onset of the dark cycle followed by incubation for first 8 hrs in light cycle and 12 hrs in dark cycle; assay type: organism-based; details: in vivo
Rattus norvegicus [21] = assay: Antiobesity activity in ad libitum feeding Sprague-Dawley rat model assessed as reduction in food pellet consumption at 3 to 10 mg/kg, po administered at 60 mins prior to the onset of the dark cycle measured at first 4 hrs post last dose; assay type: functional, organism-based
Outline: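 Male Sprague Dawley rats (n = 6) dosed orally 60 min before dark onset with 3 or 10 mg/kg, in vehicle of 14% PPG, 1% Tween, 85% water. Food pellet consumption was recorded in operant boxes and compared with vehicle over the first 4 h.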

[22] = target: T3, 5-hydroxytryptamine receptor 2C (Homo sapiens) (UniProt P28335); assay: Intrinsic activity at recombinant human 5-HT2C receptor expressed in HEK293E cells assessed as induction of intracellular Ca2+ levels after 90 secs by Fluo-4-dye based FLIPR assay relative to serotonin; assay type: functional, cell-based; details: HEK293; outline: as §3
T3 sequence (whole entry): T2 sequence (P28335 whole entry)

[23] = Metabolic stability in human liver microsomes assessed as parent compound remaining at […] after 10 mins; assay type: ADME, microsome; details: read-out: Stability
Rattus norvegicus [24] = assay: Antiobesity activity in ad libitum feeding Sprague-Dawley rat model assessed as reduction in food intake at 30 mg/kg, po administered at 60 mins prior to the onset of the dark cycle followed by incubation for first 8 hrs in light cycle and 12 hrs in dark cycle; assay type: functional; design: scale not given: the % may be the effect or the level left; outline: as §2
[25] = Plasma concentration in Sprague-Dawley rat at 30 mg/kg, po measured at 3 hrs post dose by LC/MS-MS analysis; assay type: ADME, organism-based; outline: as §1
[26] = Ratio of drug uptake in Sprague-Dawley rat brain to plasma at 30 mg/kg, po measured at 7 hrs post dose by LC/MS-MS analysis; assay type: ADME, organism-based; details: read-out: BPR; outline: as §1
[27] = Substrate activity at human P-gp; assay type: ADME
[28] = Drug uptake in Sprague-Dawley rat brain at 1 mg/kg, iv measured at 1 hr post dose by LC/MS-MS analysis
[29] = Metabolic stability in rat liver microsomes assessed as parent compound remaining at […] after 10 mins; assay type: ADME, microsome; details: read-out: Stability
[30] = Ratio of drug uptake in Sprague-Dawley rat brain to plasma at 1 mg/kg, iv measured at 1 hr post dose by LC/MS-MS analysis; assay type: ADME, organism-based; details: read-out: BPR
[31] = Plasma concentration in Sprague-Dawley rat at 1 mg/kg, iv measured at 1 hr post dose by LC/MS-MS analysis; assay type: ADME, organism-based
[32] = Substrate activity at rat P-gp; assay type: ADME
[33] = Drug uptake in Sprague-Dawley rat brain at 30 mg/kg, po measured at 7 hrs post dose by LC/MS-MS analysis; assay type: ADME, organism-based; details: read-out: Drug uptake; outline: as §1
[34] = Plasma concentration in Sprague-Dawley rat at 30 mg/kg, po measured at 7 hrs post dose by LC/MS-MS analysis; assay type: ADME, organism-based; outline: as §1

T1 sequence (P41595 whole entry, canonical isoform): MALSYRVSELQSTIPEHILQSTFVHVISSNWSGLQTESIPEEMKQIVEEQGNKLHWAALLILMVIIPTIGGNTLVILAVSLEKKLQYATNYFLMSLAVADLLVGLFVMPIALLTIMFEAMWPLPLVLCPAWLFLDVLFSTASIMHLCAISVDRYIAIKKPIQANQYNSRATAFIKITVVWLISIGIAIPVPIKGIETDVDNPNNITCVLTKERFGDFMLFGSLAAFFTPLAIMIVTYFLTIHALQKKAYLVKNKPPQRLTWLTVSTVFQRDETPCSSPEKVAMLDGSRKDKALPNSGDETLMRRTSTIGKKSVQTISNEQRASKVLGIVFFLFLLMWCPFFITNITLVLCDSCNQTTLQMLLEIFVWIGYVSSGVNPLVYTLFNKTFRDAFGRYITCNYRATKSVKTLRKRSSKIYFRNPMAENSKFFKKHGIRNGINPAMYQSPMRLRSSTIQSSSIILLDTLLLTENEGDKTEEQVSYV
Chain of 5-hydroxytryptamine receptor 2A (P28223 whole entry): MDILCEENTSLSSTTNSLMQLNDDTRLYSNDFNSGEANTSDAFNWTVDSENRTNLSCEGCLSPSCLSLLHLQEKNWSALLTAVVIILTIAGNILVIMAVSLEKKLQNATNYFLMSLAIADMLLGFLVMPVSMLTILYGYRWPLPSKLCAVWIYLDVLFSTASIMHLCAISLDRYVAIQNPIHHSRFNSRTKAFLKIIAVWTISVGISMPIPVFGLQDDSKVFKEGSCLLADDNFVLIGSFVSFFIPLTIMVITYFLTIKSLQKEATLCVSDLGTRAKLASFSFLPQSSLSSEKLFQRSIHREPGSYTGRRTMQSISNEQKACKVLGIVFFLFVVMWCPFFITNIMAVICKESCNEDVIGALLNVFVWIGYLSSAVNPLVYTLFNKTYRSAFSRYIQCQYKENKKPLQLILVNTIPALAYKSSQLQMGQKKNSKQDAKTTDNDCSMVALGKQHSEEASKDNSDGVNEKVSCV

SMILES	Papp [3] [×10⁻⁶ cm/s]	EC50 [5] [nM]	EC50 [6] [nM]	half-life [8] [min]	Papp [11] [×10⁻⁶ cm/s]	EC50 [12] [nM]	Papp A→B [14] [×10⁻⁶ cm/s]	Papp B→A [15] [×10⁻⁶ cm/s]	half-life [16] [min]	fraction unbound [17]	efflux ratio [18]	fraction unbound [19]	Intrinsic activity [22]	remaining at 10 min [23] [%]	also measured
CCn1nc(-c2cccc3cccnc23)cc1-c1ccc(N)nn1	88.9	48	635	16	72.7	5	77.7	52.8	25	0.079	0.7	0.062	0.8	61	concentration at 3 h [1]: 3920 nM; Activity (Rattus norvegicus [2]): Dose-dependent effect; Intrinsic activity [4]: 0.2; Activity (Rattus norvegicus [7]): 24%; Activity (Rattus norvegicus [9]): 12%; Activity (Rattus norvegicus [10]): Non-Toxic; Kp at 3 h [13]: 0.9; Activity (Rattus norvegicus [20]): Non-Toxic; Activity (Rattus norvegicus [21]): Active; Activity (Rattus norvegicus [24]): 38%; concentration at 3 h [25]: 7540 nM
Cc1nc(-c2cccc3ccccc23)sc1C(=O)N1CCC(CO)CC1	73.9	> 10000	> 10000	21	60.7	6	32.9	17.5	6	0.004	0.5	0.005	1 to 1.1	80	Kp at 7 h [26]: 0.05; Activity [27]: Not Active; concentration at 1 h [28]: 76 nM; remaining at 10 min [29]: 24%; Kp at 1 h [30]: 0.15; concentration at 1 h [31]: 569 nM; Activity [32]: Active; concentration at 7 h [33]: 35 nM; concentration at 7 h [34]: 736 nM
